Molecules are shown by their SMILES. Non-standard residues stand in square brackets, D forms with d. Residues, ends and D or L forms follow the SMILES beside them. Groups on a side chain read outwards from the residue. ξ: configuration not given here. *: point of attachment. Phe(4-Br) = N[C@@H](Cc1ccc(Br)cc1)C(=O)O; Phe(4-Cl) = N[C@@H](Cc1ccc(Cl)cc1)C(=O)O; Phe(4-NH2) = Nc1ccc(C[C@H](N)C(=O)O)cc1; 2Nal = N[C@@H](Cc1ccc2ccccc2c1)C(=O)O; hArg = N=C(N)NCCCC[C@H](N)C(=O)O; hPhe = N[C@@H](CCc1ccccc1)C(=O)O; Cha = N[C@@H](CC1CCCCC1)C(=O)O; Phg = N[C@H](C(=O)O)c1ccccc1; Nle = CCCC[C@H](N)C(=O)O; Dab = NCC[C@H](N)C(=O)O; Nva = CCC[C@H](N)C(=O)O; Dap = NC[C@H](N)C(=O)O; ξDab = NCCC(N)C(=O)O; ξDap = NCC(N)C(=O)O; Bn = c1ccc(C*)cc1

Among the data in ChEMBL document CHEMBL1155257, “Proteochemometrics mapping of the interaction space for retroviral proteases and their substrates” (Bioorg Med Chem, 2009) are Ki values, retold here.

Experiment [1] addresses T1, Protease (Human immunodeficiency virus 1, UniProt Q9YQ12). The experiment can be described thus: Inhibition of wild type HIV1 HXB2 protease at 100 uM.
Experiment [2] concerns the target T2, Human immunodeficiency virus type 1 protease (Human immunodeficiency virus 1, UniProt Q72874, L90M). The experiment can be described thus: Inhibition of HIV1 HXB2 protease L90M mutant at 100 uM. The procedure, abridged:
(§1)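 Mutant HIV-1 HXB2 protease clones (I84V, L90M, or I84V+L90M), 70 ng per 100 µL reaction. Buffer: 0.1 M acetic acid, 1.1 M NaCl, pH 5.0. Enzyme preincubated 10 min at 37 °C with hexapeptide (11 twofold dilutions from 100 µM). Substrate (2.25 µg) then added and reacted 30 min at 37 °C. Fluorescence read every 60 s (ex 355/em 490 nm) against a no-inhibitor control.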

The nature of experiment [3]: Inhibition of HIV1 HXB2 protease […] mutant at 100 uM. Details: species or system Human immunodeficiency virus 1; call rule not given here. The procedure, abridged: as §1
Experiment [4] can be described thus: Inhibition of HIV1 HXB2 protease […], L90M mutant at 100 uM. Further details: species or system Human immunodeficiency virus 1. Put shortly: as §1
For experiment [5], the target named is T1, Protease. The experiment can be described thus: Inhibition of wild type HIV1 HXB2 protease. The procedure, abridged: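 HXB2 HIV-1 protease clone (35 ng per 100 µL) in 0.1 M acetic acid, 1.1 M NaCl, pH 5.0. Hexapeptide was preincubated with enzyme for 10 min at 37 °C. Substrate (2.25 µg) was then added and fluorescence (ex 355/em 490 nm) read over 30 min at 37 °C. Eleven twofold dilutions from 100 µM; 1 mM stocks in DMSO/water 1:2. Protease-plus-substrate control without inhibitor.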

For experiment [6], the target named is T2, Human immunodeficiency virus type 1 protease. The experiment in a line: Inhibition of HIV1 HXB2 protease L90M mutant. Put shortly: as §1
Experiment [7] can be described thus: Inhibition of HIV1 HXB2 protease 184V mutant. Details: species or system Human immunodeficiency virus 1. The procedure, abridged:
as §1

Experiment [8] can be described thus: Inhibition of HIV1 HXB2 protease […], L90M mutant. Further details: species or system Human immunodeficiency virus 1. The procedure, abridged:
as §1

T1 sequence (Q9YQ12 whole entry): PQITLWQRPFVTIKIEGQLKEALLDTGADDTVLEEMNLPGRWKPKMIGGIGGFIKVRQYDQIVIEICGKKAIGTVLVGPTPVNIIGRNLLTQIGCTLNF

A word on the Ki: it is the equilibrium dissociation constant of an inhibitor or competing ligand from its target. Higher therefore signals weaker binding. For `CC(=O)N[C@@H](CO)C(=O)N1CCC[C@H]1C(=O)N[C@@H](C)C(=O)N[C@H](C(=O)N[C@@H](CCC(=O)O)C(=O)N[C@@H](C)C(=O)O)[C@@H](C)O` (Ac-SPATEA-OH), the Ki result in experiment [1], in experiment [2], in experiment [3] and in experiment [4] was “Not Active” in each case.

Turning to `CC(=O)N1CCC[C@H]1C(=O)N[C@@H](Cc1ccc(O)cc1)C(=O)N[C@@H](C)C(=O)NCC(=O)N[C@@H](C)C(=O)N[C@@H](CCC(N)=O)C(=O)O` (Ac-PYAGAQ-OH), the Ki entry in experiment [1], in experiment [2], in experiment [3] and in experiment [4] was “Not Active” throughout.

With `CSCC[C@H](NC(=O)[C@H](CC1CCCCC1)NC(=O)[C@@H](N)Cc1ccc2ccccc2c1)C(=O)N[C@@H](CCC(=O)O)C(=O)N[C@H](C(=O)N[C@@H](CC1CCCCC1)C(=O)O)c1ccccc1` (H-[2Nal][Cha]ME[Phg][Cha]-OH), the Ki in experiment [5] was 5.5 µM; in experiment [6], 2.4 µM; in experiment [7] it was 3.9 µM; in experiment [8], 2.7 µM.

On to `CC(C)C[C@H](NC(=O)[C@H](Cc1ccccc1)NC(=O)[C@H](CCCCNC(=N)N)NC(=O)[C@@H](N)CNC(=O)[C@H](CC1CCCCC1)NC(=O)[C@@H](N)CCc1ccccc1)C(=O)O` (H-[Dap]([Cha-hPhe])[hArg]FL-OH), for which the Ki in experiment [5] is 4.6 µM; in experiment [6] it was 26.5 µM; in experiment [3], “Not Active”; in experiment [4] it was “Not Active”.

With `CC(=O)N[C@@H](CO)C(=O)N[C@H](C(=O)N[C@@H](CCCNC(=N)N)C(=O)N[C@@H](CS)C(=O)N[C@@H](CO)C(=O)N[C@@H](Cc1c[nH]c2ccccc12)C(=O)O)C(C)C` (Ac-SVRCSW-OH), the Ki result in experiment [1], in experiment [2], in experiment [3] and in experiment [4] was “Not Active” in each case.

Take `CCCC[C@H](NC(=O)[C@H](Cc1ccc(OCc2ccccc2)cc1)NC(=O)[C@H](Cc1ccc(N)cc1)NC(=O)[C@H](CCCCN)NC(=O)[C@H](CC1CCCCC1)NC(=O)[C@@H](N)Cc1ccc2ccccc2c1)C(=O)O` (H-[2Nal][Cha]K[Phe(4-NH2)]Y(Bn)[Nle]-OH): the Ki was 24.1 µM in experiment [5], 9.2 µM in experiment [6], 31.6 µM in experiment [7] and 56 µM in experiment [8].

In the case of `CC[C@H](C)[C@H](NC(=O)[C@H](Cc1cnc[nH]1)NC(=O)[C@H](C)NC(=O)[C@H](CO)NC(=O)[C@H](CCCNC(=N)N)NC(=O)[C@@H](NC(C)=O)C(C)C)C(=O)O` (Ac-VRSAHI-OH), the Ki result in experiment [1], in experiment [2], in experiment [3] and in experiment [4] was “Not Active” throughout.

In the case of `CC(=O)N[C@@H](CC(=O)O)C(=O)NCC(=O)NCC(=O)N[C@@H](C)C(=O)N[C@@H](CC(C)C)C(=O)N[C@@H](CO)C(=O)O` (Ac-DGGALS-OH), the Ki result in experiment [1], in experiment [2], in experiment [3] and in experiment [4] was “Not Active” throughout.

On to `CC(=O)N[C@@H](C)C(=O)N[C@@H](Cc1cnc[nH]1)C(=O)N[C@@H](Cc1ccc(O)cc1)C(=O)N[C@@H](C)C(=O)N[C@H](C(=O)N[C@@H](Cc1cnc[nH]1)C(=O)O)[C@@H](C)O` (Ac-AHYATH-OH), for which the Ki result in experiment [1], in experiment [2], in experiment [3] and in experiment [4] was “Not Active” in each case.

Consider `NC(CCNC(=O)[C@H](CC1CCCCC1)NC(=O)[C@@H](N)Cc1ccc(Cl)cc1)C(=O)N[C@@H](CCC(=O)O)C(=O)N[C@@H](Cc1ccccc1)C(=O)N[C@@H](CC1CCCCC1)C(=O)O` (stereo not given in full) (H-[ξDab]([Cha-Phe(4-Cl)])EF[Cha]-OH), for which the Ki was 3.8 µM in experiment [5], 31.1 µM in experiment [6], “Not Active” in experiment [3] and “Not Active” in experiment [4].

Regarding `N=C(N)NCCC[C@H](NC(=O)C(N)CCNC(=O)[C@H](CC1CCCCC1)NC(=O)[C@@H](N)CCc1ccccc1)C(=O)N[C@@H](CCc1ccccc1)C(=O)N[C@@H](CC1CCCCC1)C(=O)O` (stereo not given in full) (H-[ξDab]([Cha-hPhe])R[hPhe][Cha]-OH), the inhibitory constant (Ki) is 2 µM in experiment [5], 47.4 µM in experiment [6], “Not Active” in experiment [3] and “Not Active” in experiment [4].

`CC(=O)NCC(=O)N[C@H](C(=O)N[C@@H](C)C(=O)N[C@@H](Cc1ccc(O)cc1)C(=O)N[C@@H](CO)C(=O)N[C@@H](CS)C(=O)O)[C@@H](C)O` (Ac-GTAYSC-OH): the Ki result in experiment [1], in experiment [2], in experiment [3] and in experiment [4] was “Not Active” each time.

Regarding `CC(C)C[C@H](NC(=O)[C@H](Cc1ccc(Br)cc1)NC(=O)[C@H](CCC(=O)O)NC(=O)C(N)CNC(=O)[C@H](CC1CCCCC1)NC(=O)[C@@H](N)Cc1ccc(Cl)cc1)C(=O)O` (stereo partly drawn) (H-[ξDap]([Cha-Phe(4-Cl)])E[Phe(4-Br)]L-OH), the Ki in experiment [5] amounted to 5.5 µM; in experiment [6] it was 15.7 µM; in experiment [7], 37.7 µM; in experiment [8] it was 34.6 µM.

`CC(=O)N[C@H](C(=O)N[C@@H](C)C(=O)N[C@@H](C)C(=O)NCC(=O)N[C@@H](CCCNC(=N)N)C(=O)N[C@H](C(=O)O)[C@@H](C)O)[C@@H](C)O` (Ac-TAAGRT-OH): the Ki result in experiment [1], in experiment [2], in experiment [3] and in experiment [4] was “Not Active” throughout.

For the molecule `CC(=O)N[C@H](C(=O)N[C@@H](CC(N)=O)C(=O)N[C@H](C(=O)N[C@H](C(=O)N[C@@H](C)C(=O)N[C@@H](CC(=O)O)C(=O)O)[C@@H](C)O)[C@@H](C)O)[C@@H](C)O` (Ac-TNTTAD-OH), the Ki result in experiment [1], in experiment [2], in experiment [3] and in experiment [4] was “Not Active” throughout.

As to `CCC[C@H](NC(=O)[C@H](Cc1ccc2ccccc2c1)NC(=O)[C@H](CCCCNC(=N)N)NC(=O)[C@@H](N)CNC(=O)[C@H](CCC)NC(=O)[C@@H](N)CCc1ccccc1)C(=O)O` (H-[Dap]([Nva-hPhe])[hArg][2Nal][Nva]-OH), the Ki in experiment [5] was found to be 5.2 µM; in experiment [6], 23.6 µM; in experiment [7], 13.3 µM; in experiment [8], 15.7 µM.

As for `CCCC[C@H](NC(=O)[C@@H](N)Cc1ccc2ccccc2c1)C(=O)NCC[C@H](N)C(=O)N[C@@H](CCC(=O)O)C(=O)N[C@@H](CCc1ccccc1)C(=O)N[C@@H](CCC)C(=O)O` (H-[Dab]([Nle-2Nal])E[hPhe][Nva]-OH), the Ki in experiment [5] is 22 µM; in experiment [6], 16.7 µM; in experiment [3] it was “Not Active”; in experiment [4] it was “Not Active”.

For `CC(=O)N[C@@H](Cc1ccc(O)cc1)C(=O)N[C@@H](C)C(=O)N[C@H](C(=O)N1CCC[C@H]1C(=O)NCC(=O)N[C@H](C(=O)O)[C@H](C)O)[C@H](C)O`, the inhibition constant Ki entry in experiment [1], in experiment [2], in experiment [3] and in experiment [4] was “Not Active” throughout.

As to `CCC[C@H](NC(=O)[C@H](Cc1ccc(O)cc1)NC(=O)[C@H](CCCCNC(=N)N)NC(=O)[C@H](CCSC)NC(=O)[C@@H](NC(=O)[C@@H](N)Cc1ccc2ccccc2c1)C(C)C)C(=O)O` (H-[2Nal]VM[hArg]Y[Nva]-OH), the Ki stood at 5.4 µM in experiment [5], 6.9 µM in experiment [6], 19.9 µM in experiment [7] and 7.5 µM in experiment [8].

For the molecule `CCC[C@H](NC(=O)[C@H](Cc1ccc2ccccc2c1)NC(=O)[C@H](CCC(=O)O)NC(=O)C(N)CNC(=O)[C@H](CC1CCCCC1)NC(=O)[C@@H](N)Cc1ccc2ccccc2c1)C(=O)O` (stereo not given in full) (H-[ξDap]([Cha-2Nal])E[2Nal][Nva]-OH), the Ki in experiment [5] came out at 12 µM; in experiment [6], 9.7 µM; in experiment [7], 20.7 µM; in experiment [8] it was 20.8 µM.
